Columns and labels:
Type in all cases: functional
Escherichia coli [1] = test: Antibacterial activity against Escherichia coli ATCC25922 assessed as inhibition of visible bacterial growth measured after 20 hrs under aerobic condition by two fold serial dilution assay
In short: (§1)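 Broth microdilution following EUCAST. Compound was tested at final well concentrations of 0.25–128 µg/mL against 5.10^5 CFU/mL inoculum, incubated 20 h at 37 °C aerobically. MIC was taken as the lowest concentration with no visible growth. There were three independent experiments per strain.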

Klebsiella pneumoniae [2] = test: Antibacterial activity against Klebsiella pneumoniae ATCC700603 assessed as inhibition of visible bacterial growth measured after 20 hrs under aerobic condition by two fold serial dilution assay; in short: as §1
Pseudomonas aeruginosa [3] = test: Antibacterial activity against Pseudomonas aeruginosa ATCC27853 assessed as inhibition of visible bacterial growth measured after 20 hrs under aerobic condition by two fold serial dilution assay; in short: as §1
Escherichia coli [4] = test: Antibacterial activity against colistin resistant Escherichia coli NTCC 13846 harboring mcr-1 gene assessed as inhibition of visible bacterial growth measured after 20 hrs under aerobic condition by two fold serial dilution assay
Escherichia coli [5] = test: Antibacterial activity against colistin resistant Escherichia coli A50 harboring mcr-1 gene assessed as inhibition of visible bacterial growth measured after 20 hrs under aerobic condition by two fold serial dilution assay
Klebsiella pneumoniae [6] = test: Antibacterial activity against chromosomally-mediated resistant Klebsiella pneumoniae BA03057 assessed as inhibition of visible bacterial growth measured after 20 hrs under aerobic condition by two fold serial dilution assay
Pseudomonas aeruginosa [7] = test: Antibacterial activity against chromosomally-mediated colistin resistant Pseudomonas aeruginosa 15080 assessed as inhibition of visible bacterial growth measured after 20 hrs under aerobic condition by two fold serial dilution assay
Pseudomonas aeruginosa [8] = test: Antibacterial activity against chromosomally-mediated colistin resistant Pseudomonas aeruginosa 10039 assessed as inhibition of visible bacterial growth measured after 20 hrs under aerobic condition by two fold serial dilution assay
Pseudomonas aeruginosa [9] = test: Antibacterial activity against chromosomally-mediated colistin resistant Pseudomonas aeruginosa 1002 assessed as inhibition of visible bacterial growth measured after 20 hrs under aerobic condition by two fold serial dilution assay
Escherichia coli [10] = test: Colistin adjuvant activity against colistin-resistant Escherichia coli A50 assessed as antibacterial effect by measuring colistin MIC incubated for 24 hrs under aerobic condition by two fold serial dilution method
Klebsiella pneumoniae [11] = test: Colistin adjuvant activity against colistin-resistant Klebsiella pneumoniae BA03057 assessed as antibacterial effect by measuring colistin MIC incubated for 24 hrs under aerobic condition by two fold serial dilution method
Escherichia coli [12] = test: Colistin adjuvant activity against colistin-resistant Escherichia coli A50 assessed as colistin MIC by measuring potentiation fold incubated for 24 hrs under aerobic condition by two fold serial dilution method relative to colistin alone
Klebsiella pneumoniae [13] = test: Colistin adjuvant activity against colistin-resistant Klebsiella pneumoniae BA03057 assessed as colistin MIC by measuring potentiation fold incubated for 24 hrs under aerobic condition by two fold serial dilution method relative to colistin alone
Klebsiella pneumoniae [14] = test: Synergistic antibacterial activity against Klebsiella pneumoniae BA03057 assessed as fractional inhibitory concentration index incubated for 24 hrs under aerobic condition in presence of colistin by checkerboard assay
In short: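 Checkerboard against KP BA03057 at 5.10^5 CFU/mL. Colistin was two-fold diluted 0–64 µg/mL across compound two-fold diluted 0–100 µM. Plates were incubated 24 h at 37 °C aerobically and absorbance read at 600 nm. FICI = MIC(compound, combined)/MIC(compound alone) + MIC(colistin, combined)/MIC(colistin alone), with synergy at FICI < 0.5. Plates were run in duplicate.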

Compound | MIC (Escherichia coli [1]) | MIC (Klebsiella pneumoniae [2]) | MIC (Pseudomonas aeruginosa [3]) | MIC (Escherichia coli [4]) | MIC (Escherichia coli [5]) | MIC (Klebsiella pneumoniae [6]) | MIC (Pseudomonas aeruginosa [7]) | MIC (Pseudomonas aeruginosa [8]) | MIC (Pseudomonas aeruginosa [9]) | MIC (Escherichia coli [10]) | MIC (Klebsiella pneumoniae [11]) | fold change (FC) (Escherichia coli [12]) | fold change (FC) (Klebsiella pneumoniae [13]) | fractional inhibitory concentration index (FICI) (Klebsiella pneumoniae [14])
COLISTIN | 0.25 µg/mL | 0.5 µg/mL | 2 µg/mL | 2 µg/mL | 8 µg/mL | 64 µg/mL | 2 µg/mL | 4 µg/mL | 2 µg/mL |  |  |  |  | 
O=C(NCCc1c[nH]c2ccccc12)Nc1ccccc1F | > 128 µg/mL | > 128 µg/mL | > 128 µg/mL | > 128 µg/mL | > 128 µg/mL | > 128 µg/mL | > 128 µg/mL | > 128 µg/mL | > 128 µg/mL | 8 µg/mL | 8 µg/mL | 1 | 0.125 | 
CC(C)c1ccc(NC(=O)NCCc2c[nH]c3ccccc23)cc1 | > 128 µg/mL | > 128 µg/mL | > 128 µg/mL | > 128 µg/mL | > 128 µg/mL | > 128 µg/mL | > 128 µg/mL | > 128 µg/mL | > 128 µg/mL | 4 µg/mL | 16 µg/mL | 0.5 | 0.25 | 
COc1ccc(NC(=O)NCCc2c[nH]c3ccccc23)cc1 | > 128 µg/mL | > 128 µg/mL | > 128 µg/mL | > 128 µg/mL | > 128 µg/mL | > 128 µg/mL | > 128 µg/mL | > 128 µg/mL | > 128 µg/mL | 4 µg/mL | 16 µg/mL | 0.5 | 0.25 | 
O=C(NCCc1c[nH]c2ccccc12)Nc1cc(Cl)cc(Cl)c1 | > 128 µg/mL | > 128 µg/mL | > 128 µg/mL | > 128 µg/mL | > 128 µg/mL | > 128 µg/mL | > 128 µg/mL | > 128 µg/mL | > 128 µg/mL | 2 µg/mL | 2 µg/mL | 0.25 | 0.031 | 
O=C(NCCc1c[nH]c2ccccc12)Nc1cccc(Cl)c1 | > 128 µg/mL | > 128 µg/mL | > 128 µg/mL | > 128 µg/mL | > 128 µg/mL | > 128 µg/mL | > 128 µg/mL | > 128 µg/mL | > 128 µg/mL | 8 µg/mL | 2 µg/mL | 1 | 0.031 | 0.062
O=C(NCCc1c[nH]c2ccccc12)Nc1ccc(F)cc1 | > 128 µg/mL | > 128 µg/mL | > 128 µg/mL | > 128 µg/mL | > 128 µg/mL | > 128 µg/mL | > 128 µg/mL | > 128 µg/mL | > 128 µg/mL | 4 µg/mL | 8 µg/mL | 0.5 | 0.125 | 
O=C(NCCc1c[nH]c2ccccc12)Nc1ccc(Br)cc1 | > 128 µg/mL | > 128 µg/mL | > 128 µg/mL | > 128 µg/mL | > 128 µg/mL | > 128 µg/mL | > 128 µg/mL | > 128 µg/mL | > 128 µg/mL | 2 µg/mL | 8 µg/mL | 0.25 | 0.125 | 
O=C(NCCc1c[nH]c2ccccc12)Nc1ccccc1Br | > 128 µg/mL | > 128 µg/mL | > 128 µg/mL | > 128 µg/mL | > 128 µg/mL | > 128 µg/mL | > 128 µg/mL | > 128 µg/mL | > 128 µg/mL | 4 µg/mL | 2 µg/mL | 0.5 | 0.031 | 0.31
O=C(NCCc1c[nH]c2ccccc12)NCc1ccccc1 | > 128 µg/mL | > 128 µg/mL | > 128 µg/mL | > 128 µg/mL | > 128 µg/mL | > 128 µg/mL | > 128 µg/mL | > 128 µg/mL | > 128 µg/mL | 4 µg/mL | 8 µg/mL | 0.5 | 0.125 | 
O=C(NCCc1c[nH]c2ccccc12)Nc1ccc(Cl)cc1 | > 128 µg/mL | > 128 µg/mL | > 128 µg/mL | > 128 µg/mL | > 128 µg/mL | > 128 µg/mL | > 128 µg/mL | > 128 µg/mL | > 128 µg/mL | 4 µg/mL | 4 µg/mL | 0.5 | 0.062 | 0.276
CCCNC(=O)NCCc1c[nH]c2ccccc12 | > 128 µg/mL | > 128 µg/mL | > 128 µg/mL | > 128 µg/mL | > 128 µg/mL | > 128 µg/mL | > 128 µg/mL | > 128 µg/mL | > 128 µg/mL | 4 µg/mL | 8 µg/mL | 0.5 | 0.125 | 
CCCCCCNC(=O)NCCc1c[nH]c2ccccc12 | > 128 µg/mL | > 128 µg/mL | > 128 µg/mL | > 128 µg/mL | > 128 µg/mL | > 128 µg/mL | > 128 µg/mL | > 128 µg/mL | > 128 µg/mL | 4 µg/mL | 2 µg/mL | 0.5 | 0.031 | 0.143
Cc1ccc(NC(=O)NCCc2c[nH]c3ccccc23)cc1 | > 128 µg/mL | > 128 µg/mL | > 128 µg/mL | > 128 µg/mL | > 128 µg/mL | > 128 µg/mL | > 128 µg/mL | > 128 µg/mL | > 128 µg/mL | 4 µg/mL | 8 µg/mL | 0.5 | 0.125 | 
O=C(NCCc1c[nH]c2ccccc12)Nc1ccccc1Cl | > 128 µg/mL | > 128 µg/mL | > 128 µg/mL | > 128 µg/mL | > 128 µg/mL | > 128 µg/mL | > 128 µg/mL | > 128 µg/mL | > 128 µg/mL | 8 µg/mL | 8 µg/mL | 1 | 0.125 | 
O=C(NCCc1c[nH]c2ccccc12)Nc1ccc(C(F)(F)F)cc1 | > 128 µg/mL | > 128 µg/mL | > 128 µg/mL | > 128 µg/mL | > 128 µg/mL | > 128 µg/mL | > 128 µg/mL | > 128 µg/mL | > 128 µg/mL | 8 µg/mL | 2 µg/mL | 1 | 0.031 | 0.167
O=C(NCCc1c[nH]c2ccccc12)Nc1cccc(Br)c1 | > 128 µg/mL | > 128 µg/mL | > 128 µg/mL | > 128 µg/mL | > 128 µg/mL | > 128 µg/mL | > 128 µg/mL | > 128 µg/mL | > 128 µg/mL | 8 µg/mL | 8 µg/mL | 1 | 0.125 | 
O=C(NCCc1c[nH]c2ccccc12)Nc1ccccc1 | > 128 µg/mL | > 128 µg/mL | > 128 µg/mL | > 128 µg/mL | > 128 µg/mL | > 128 µg/mL | > 128 µg/mL | > 128 µg/mL | > 128 µg/mL | 8 µg/mL | 8 µg/mL | 1 | 0.125 | 
CC(C)(C)NC(=O)NCCc1c[nH]c2ccccc12 | > 128 µg/mL | > 128 µg/mL | > 128 µg/mL | > 128 µg/mL | > 128 µg/mL | > 128 µg/mL | > 128 µg/mL | > 128 µg/mL | > 128 µg/mL | 8 µg/mL | 8 µg/mL | 1 | 0.125 | 

Reference: ChEMBL document CHEMBL5523690, “Synergistic effect of tryptamine-urea derivatives to overcome the chromosomally-mediated colistin resistance in Klebsiella pneumoniae” (Bioorg Med Chem, 2024)
